# GSH fluor: GSH bead compound fluorescence profile | fluorescence (KMESF) at 10 µM | GSH beads flow cytometry, compound fluorescence 488/530 nm; stronger effect = higher value | actives 0.25% (n = 190,000) | AID 1776; in the data active = fluorescence above about 89;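 note: glutathione beads carrying GST-tagged Bcl family fusion proteins plus one bare bead set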
# ABCB1 inh: inhibitors of human ABCB1 transporter, ABCG2 counter-screen | P08183 | CCRF-Adr cells, JC-1 efflux, flow cytometry | inhibition, % at 6.6 µM | actives 0.067% (n = 190,000) | AID 1326; in the data active = inhibition above about 40%;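 note: higher value means more JC-1 retained so stronger ABCB1 efflux block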
# Avidin bead fluor: compound fluoresces at 488/530 nm on avidin beads | fluorescence (KMESF) at 10 µM | actives 0.38% (n = 220,000) | compound fluorescence 488/530 nm, flow cytometry; stronger effect = higher value; in the data active = fluorescence above about 47
# PKD1 inh: blocks activity of human protein kinase D1. Q15139. PKD1 kinase fluorescence polarization assay. inhibition, % (no concentration beside the values). actives 0.056% (n = 200,000)
# ABCG2 inh: inhibitors of human ABCG2 transporter, ABCB1 counter-screen. actives 0.1% (n = 190,000). Q9UNQ0. IgMXP3 cells, JC-1 efflux, flow cytometry. inhibition, % at 6.6 µM;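 active = inhibition above 80%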
# Target sequence (Q9UNQ0 whole entry, looked up): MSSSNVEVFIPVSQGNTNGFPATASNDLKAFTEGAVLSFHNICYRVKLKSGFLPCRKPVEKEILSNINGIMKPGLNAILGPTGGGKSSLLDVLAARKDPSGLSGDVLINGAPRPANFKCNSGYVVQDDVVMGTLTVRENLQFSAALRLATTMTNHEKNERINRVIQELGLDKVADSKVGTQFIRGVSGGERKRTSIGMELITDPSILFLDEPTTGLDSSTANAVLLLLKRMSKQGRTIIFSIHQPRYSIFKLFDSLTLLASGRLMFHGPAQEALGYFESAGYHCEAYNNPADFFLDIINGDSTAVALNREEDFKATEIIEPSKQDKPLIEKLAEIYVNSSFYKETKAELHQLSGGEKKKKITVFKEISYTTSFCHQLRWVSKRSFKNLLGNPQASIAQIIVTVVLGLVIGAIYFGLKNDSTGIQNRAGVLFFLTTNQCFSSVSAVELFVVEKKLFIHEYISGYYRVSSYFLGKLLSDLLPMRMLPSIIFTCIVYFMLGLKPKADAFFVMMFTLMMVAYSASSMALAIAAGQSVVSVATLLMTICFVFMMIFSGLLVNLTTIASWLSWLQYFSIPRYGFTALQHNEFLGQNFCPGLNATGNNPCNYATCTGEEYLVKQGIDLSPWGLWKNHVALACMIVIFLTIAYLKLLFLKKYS
#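 Read-out basis: Efflux inhibition in percent versus controls | Test system: ABCG2 IgMXP3 and barcoded ABCB1 CCRF-Adr cell mix | Quantity: 3 million cells/mL in well | Schedule: 10 min at 25 °C | Control set: Nicardipine as high control, DMSO as low control | Reagent: JC-1 as fluorescent efflux pump substrate | Signal: Flow cytometry of retained JC-1 fluorescence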
# L major viab: reduces viability of Leishmania major promastigotes; actives 9% (n = 200,000); resazurin fluorescence viability; inhibition, % at 10 µM;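 note: promastigotes grown with compound for 44 hours at 28 °C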
# ABCB1 confirm: confirmation of human ABCB1 transporter inhibitors, ABCG2 counter-screen. shares compounds with ABCG2 inh. CCRF-Adr cells, JC-1 efflux, flow cytometry. inhibition, % at 6.6 µM. actives 7% (n = 270). AID 1451;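 active = inhibition of pump activity above 50%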
# ABCG2 confirm: inhibits human ABCG2 efflux, confirmed at single point; shares compounds with ABCG2 inh; IgMXP3 cells, JC-1 efflux, flow cytometry; inhibition, % at 6.6 µM; actives 6% (n = 270); AID 1453;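 active = inhibition above 50%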
# IgMXP3 autofluor: IgMXP3 autofluorescence flag for ABCG2 confirmation. shares compounds with ABCG2 inh. AID 1480. fluorescence at 6.6 µM. IgMXP3 cells, compound autofluorescence 488/530 nm, flow; stronger effect = higher value. actives 30% (n = 270);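 active = fluorescence in ABCG2-expressing cells above the plate's control-well mean plus 3 SD, cut at about 15 in these data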
# CCRF-Adr fluor: counter-screen for ABCB1 inhibitors: compound fluorescence in CCRF-Adr cells; AID 1483; fluorescence at 6.6 µM; shares compounds with ABCG2 inh; actives 30% (n = 270); compound autofluorescence 488/530 nm, flow cytometry; stronger effect = higher value;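 active = fluorescence beyond the plate control mean plus 3 SD, with a fluorescence-to-maximum score over 2, cut at about 25 in these data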
# Hits are given with their value; n = inactive; x = not tested or not shown; + = active, no number. This excerpt belongs to a sample that is enriched for hits. Cut-off read from the data, not from the text of the source, unless noted: active = inhibition above about 50%; inactive = the rest.
SMILES,GSH fluor,ABCB1 inh,Avidin bead fluor,PKD1 inh,ABCG2 inh,L major viab,ABCB1 confirm,ABCG2 confirm,IgMXP3 autofluor,CCRF-Adr fluor
COc1ccc(OC)c(C(=O)COC(=O)c2cc(C)oc2C)c1,n,n,n,n,n,n,n,n,n,n
CN(C)c1nc(OCCNC(=O)COc2ccc(Cl)cc2Cl)nc(N(C)C)n1,n,61,n,n,n,n,n,n,n,n
O=C(Nc1ccccc1)Nc1nc(-c2ccc(F)cc2)cs1,n,n,n,n,81,n,n,n,n,n
Cc1nn(-c2cc(N3CCCCC3)ccc2[N+](=O)[O-])c(=O)c2ccccc12,n,n,n,n,n,n,x,x,x,x
Cc1ccnc(N/C=C(\C#N)c2nc(-c3cccc(Br)c3)cs2)c1,n,47,n,n,n,n,n,n,42,161
COc1ccc(CCNC(=O)C2CCN(S(C)(=O)=O)CC2)cc1OC,n,n,n,n,n,n,x,x,x,x
CCOc1ccc(NC(=O)c2cccc3c2C(=O)N(CCOC)C3)cc1,n,n,n,n,82.2,n,n,52.4,n,n
c1ccc(CN2CCN(c3nc4ccccc4c4ccccc34)CC2)cc1,n,n,n,n,n,n,x,x,x,x
Cc1ccc(C(=O)N[C@@H](C)CN2C3=NC[C@H](C(C)C)N3C[C@H]2Cc2ccc(O)cc2)cc1Br,n,n,n,n,n,n,x,x,x,x
Cc1[nH]c(=O)[nH]c(=O)c1CSCC(=O)OCC(=O)Nc1ccccn1,x,x,n,x,x,x,x,x,x,x
COc1ccccc1CNC(=O)c1cc2sccc2n1C,n,n,n,n,96.0,n,n,n,n,n
O=C(CC1SC(=NCc2ccccc2)NC1=O)Nc1ccccc1 (stereo not given),n,n,n,n,n,n,x,x,x,x
COc1ccc(Cl)cc1NC(=O)COC(=O)CCCN1C(=O)c2ccccc2C1=O,n,n,n,n,n,n,n,n,n,n
CCN(CC)c1ccc(/C=C(\C#N)C(=O)c2ccc(Br)cc2)cc1,151,181,n,n,+,n,n,n,743,814
O=C(Nc1ccc(Cl)c(C(F)(F)F)c1)c1ccco1,n,n,n,n,n,n,x,x,x,x
N#Cc1nnn(-c2cc(Cl)cc(Cl)c2)c1N,x,x,n,x,x,x,x,x,x,x
O=C1NC(c2ccc(-c3ccccc3[N+](=O)[O-])o2)C(C(=O)c2ccc(F)cc2)C(O)(C(F)(F)F)N1 (stereo not given),n,n,n,n,88,n,n,n,15,n
O=C(Nc1ccc2nc(-c3ccccc3)[nH]c2c1)c1cccs1,n,n,n,n,n,n,x,x,x,x
N#CC(C#N)=C1C=C2C=C(N3CCOCC3)CCC2CC1 (stereo not given),n,169.4,n,n,n,n,n,50.3,n,n
COc1ccc(NC(=O)CCC2CCCCC2)cc1S(=O)(=O)N1CCCCC1,n,n,n,n,80.8,n,n,n,n,n
C=CCNC(=O)c1onc(CSc2cccc(C)c2)c1C(=O)O,n,n,n,n,n,n,x,x,x,x
CCS(=O)(=O)N1CCN(c2ccc([N+](=O)[O-])c(NC(C)c3ccccc3)c2)CC1 (stereo not given),n,n,n,n,n,n,x,x,x,x
O=C1/C(=C/c2ccc(N3CCOCC3)o2)SC(=Nc2ccccc2)N1CCc1c[nH]c2ccccc12,n,81,n,n,127,100,n,n,77,192

# Source: PubChem
